The text below walks through data of ChEMBL document CHEMBL4364285 (J Med Chem, 2019).

The nature of data set [1]: Solubility of the compound in water. In kind it is physicochemical. As to conditions: buffer.
Data set [2] addresses Protein cereblon/Zinc finger protein Aiolos (Homo sapiens) (UniProt Q96SW2+Q9UKT9). In words: Inhibition of CRBN-mediated IKFZ3 degradation in human OPM2 cells measured after 24 hrs by Western blot analysis. Type of data set: cell-based. A general note: A western blot detects proteins with antibodies after separation by electrophoresis.
Data set [3] has as its target T1, Cereblon isoform 4 (Magnetospirillum gryphiswaldense, UniProt A4TVL0).
T1 sequence (A4TVL0 whole entry): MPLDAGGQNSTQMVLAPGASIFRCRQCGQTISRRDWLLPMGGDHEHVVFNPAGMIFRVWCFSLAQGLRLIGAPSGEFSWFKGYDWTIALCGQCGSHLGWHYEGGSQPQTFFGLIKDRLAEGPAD
As to the kind of experiment: Inhibition of MANT-uracil binding to wild-type Magnetospirillum gryphiswaldense CRBN isoform 4 by FRET assay. In a few lines:
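Wild-type MsCI4 FRET binding assay, following an earlier protocol. Compounds were dissolved in DMSO, or in water or bicarbonate buffer where soluble. Ki values were derived from the binding curves.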

Data set [4] can be described thus: Solubility of the compound in bicarbonate buffer. Type of data set: physicochemical.
In data set [5] the test system is THP-1. As to the kind of experiment: Inhibition of TPA-induced TNFalpha production in human THP1 cells at 3 uM by ELISA relative to control. Type of data set: functional. On the technique in general: In an ELISA, binding on a coated surface is turned into a signal by an enzyme label.
A short description of data set [6]: Terminal elimination half life in healthy human at 50 to 400 mg, po at pH 7.4. Type of data set: ADME, organism-based. The settings on record: in vivo, read-out: beta t1/2.

Active and inactive are the calls of the source. No cut-off for these calls is given here. Where only a bound is given, the exact number is not on record here.

In general, solubility refers to the dissolved amount per volume that the medium holds. A low value points to a poorly soluble substance. Usually inhibition stands for how much of the control response was suppressed. For orientation: Ki means the equilibrium dissociation constant of an inhibitor or competing ligand from its target.

Protein cereblon/Zinc finger protein Aiolos (Homo sapiens), sequence (Q96SW2 whole entry, looked up, canonical isoform): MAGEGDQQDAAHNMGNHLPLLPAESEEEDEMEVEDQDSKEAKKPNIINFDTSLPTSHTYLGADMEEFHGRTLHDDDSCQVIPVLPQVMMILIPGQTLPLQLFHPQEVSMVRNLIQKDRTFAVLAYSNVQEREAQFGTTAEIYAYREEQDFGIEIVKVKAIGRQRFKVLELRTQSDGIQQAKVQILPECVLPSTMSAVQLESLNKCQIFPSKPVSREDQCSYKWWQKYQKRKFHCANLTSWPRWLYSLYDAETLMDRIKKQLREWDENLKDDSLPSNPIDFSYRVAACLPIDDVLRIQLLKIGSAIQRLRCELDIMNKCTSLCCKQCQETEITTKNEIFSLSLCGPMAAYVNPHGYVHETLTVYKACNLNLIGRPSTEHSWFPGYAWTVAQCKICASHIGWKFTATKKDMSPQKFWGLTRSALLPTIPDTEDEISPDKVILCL
Protein cereblon/Zinc finger protein Aiolos (Homo sapiens), sequence (Q9UKT9 whole entry, looked up, canonical isoform): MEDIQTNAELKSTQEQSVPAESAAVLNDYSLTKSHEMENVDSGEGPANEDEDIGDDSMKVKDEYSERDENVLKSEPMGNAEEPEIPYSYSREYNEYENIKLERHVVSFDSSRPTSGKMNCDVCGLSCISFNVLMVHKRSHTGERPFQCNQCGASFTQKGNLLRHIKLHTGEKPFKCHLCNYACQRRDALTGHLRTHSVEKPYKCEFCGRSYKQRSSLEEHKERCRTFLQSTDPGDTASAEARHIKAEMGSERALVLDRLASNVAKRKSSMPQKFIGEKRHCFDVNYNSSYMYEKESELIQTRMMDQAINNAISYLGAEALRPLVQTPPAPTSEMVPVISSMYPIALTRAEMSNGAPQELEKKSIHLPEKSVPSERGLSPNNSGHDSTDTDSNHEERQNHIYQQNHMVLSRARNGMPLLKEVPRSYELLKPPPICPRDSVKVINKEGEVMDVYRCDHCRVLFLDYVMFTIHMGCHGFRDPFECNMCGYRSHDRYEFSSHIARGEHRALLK

As for `NC[C@H]1CC[C@@H](COC(=O)NC2CC(=O)NC2=O)CC1.O=C(O)C(F)(F)F` (stereo partly specified), in data set [1], the solubility result is given as “Soluble”. Besides, in data set [2], the inhibition entry is “inactive”.

Take `O=C1CC(N2C(=O)c3cccc([N+](=O)[O-])c3C2=O)C(=O)N1` (stereo unspecified): the inhibitory constant (Ki) in data set [3] was over 40 µM. In addition, the inhibition entry in data set [2] was “inactive”.

With `CC(C)=CC(=O)NC1CC(=O)NC1=O` (stereo unspecified), in data set [3], the Ki is over 40 µM. Moreover, the inhibition entry in data set [2] is “inactive”.

As to `NC[C@H]1CC[C@@H](COC(=O)NC2CCC(=O)NC2=O)CC1.O=C(O)C(F)(F)F` (stereo partly specified), the solubility entry in data set [1] is on record as “Soluble”. Besides, the inhibition result in data set [2] was “inactive”.

As to `O=C1CC(NC(=O)c2cc([N+](=O)[O-])cc([N+](=O)[O-])c2)C(=O)N1` (stereo unspecified), in data set [3], the Ki was over 99 µM. For the same molecule, the inhibition result in data set [2] is “inactive”.

As for `O=C(O)CCC(=O)NCc1ccc(COC(=O)NC2CCC(=O)NC2=O)cc1` (stereo unspecified), the Ki in data set [3] was found to be 36 µM. Also, the solubility in data set [4] is listed as over 200 mM. In data set [2], the inhibition entry was “inactive”.

In the case of `O=C1CC(NC(=O)c2sc3cccc(Cl)c3c2Cl)C(=O)N1` (stereo unspecified), the Ki in data set [3] came to 20 µM. Moreover, the inhibition entry in data set [2] is “inactive”.

In data set [5], `O=C1CCC(NC(=O)c2ccccc2C(=O)O)C(=O)N1` (stereo unspecified) came in with an inhibition at 3 µM of 80%.

In data set [3], `O=C(/C=C/c1ccccc1)NC1CC(=O)NC1=O` (stereo unspecified) displayed a Ki of 20 µM. This counts as double-digit micromolar.

Turning to `O=C1CC(NC(=O)OC[C@@H]2CCCN2)C(=O)N1` (stereo partly specified), the inhibition result in data set [2] was “inactive”.

With `O=C1CC(NC(=O)OCc2ccccc2)C(=O)N1` (stereo unspecified), in data set [3], the affinity, expressed as Ki, was 4 µM.

Turning to `Nc1cccc2c1C(=O)N(C1CC(=O)NC1=O)C2=O` (stereo unspecified), the Ki in data set [3] was over 40 µM.

Take `O=C1CCC(N2C(=O)c3ccc([N+](=O)[O-])cc3C2=O)C(=O)N1` (stereo unspecified): the Ki in data set [3] is 9 µM. In data set [2], the inhibition result was “inactive”.

`O=C(O)CCC(=O)NCc1ccc(COC(=O)NC2CC(=O)NC2=O)cc1` (stereo unspecified) came in with a Ki in data set [3] of 12 µM. Also, the solubility in data set [4] is reported as over 200 mM. In addition, in data set [2], the inhibition entry was “inactive”.

The molecule `O=C1CCC(NC(=O)OC[C@@H]2CCCN2)C(=O)N1` (stereo partly specified) registered a Ki in data set [3] of 45 µM. Moreover, in data set [2], the inhibition result was “inactive”.

Regarding `Nc1cccc2c1C(=O)N(C1CCC(=O)NC1=O)C2=O` (stereo unspecified) [POMALIDOMIDE], in data set [3], the Ki is 0.8 µM.

`O=C1CC(NC(=O)Cc2ccccc2)C(=O)N1` (stereo unspecified) came in with a Ki in data set [3] of over 40 µM. Further, in data set [2], the inhibition result was “inactive”.

`O=C1CC(N2C(=O)c3ccc([N+](=O)[O-])cc3C2=O)C(=O)N1` (stereo unspecified) showed a Ki in data set [3] of 11 µM. In data set [2], the inhibition entry was “inactive”.

In data set [3], `Nc1cccc2c1CN(C1CCC(=O)NC1=O)C2=O` (stereo unspecified) [LENALIDOMIDE] registered a Ki of 3.1 µM.

In the case of `NCc1ccc(COC(=O)NC2CC(=O)NC2=O)cc1.O=C(O)C(F)(F)F` (stereo unspecified), in data set [3], the affinity corresponds to a Ki of 12 µM. Also, in data set [1], the solubility entry is “Soluble”. Besides, the inhibition entry in data set [2] is “inactive”.

Take `O=C1CCC(N2C(=O)c3ccccc3C2=O)C(=O)N1` (stereo unspecified) [THALIDOMIDE]: the half-life in data set [6] fell in the range of 5.5 to 7.3 h.

In data set [3], `O=C1CC(NC(=O)c2sc3ccccc3c2Cl)C(=O)N1` (stereo unspecified) came in with a Ki of over 40 µM. In addition, in data set [2], the inhibition result was “inactive”.

For the molecule `O=C1CCC(N2C(=O)c3cccc([N+](=O)[O-])c3C2=O)C(=O)N1` (stereo unspecified), in data set [3], the Ki was over 40 µM. In addition, in data set [2], the inhibition entry was “inactive”.
